Laboratory results from ChEMBL document CHEMBL5653624 (Biochem Pharmacol, 2016).
Calls of active or inactive are those of the source. The rule behind the calls is not given here.

Assays:
RAW264.7 = experiment: Cytotoxicity against mouse RAW264.7 cells assessed as reduction in cell viability at 1 uM measured after 20 hrs by MTS assay; assay type: toxicity, cell-based; details: raw264.7, 20 h
How it was run: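 MTS viability assay. RAW 264.7 cells seeded at 25,000 cells/cm2; HBE and hASM cells at 70% confluency and serum-starved for 24 h. Exposure for 20 h with LPS/IFNγ stimulation. MTS reagent added for 1 h at 37 °C in the dark, absorbance read at 490 nm. LPS/IFNγ-stimulated cells without inhibitor set at 100%.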

[1] = biological target: T1, Histone deacetylase 3 (Mus musculus) (UniProt O88895); experiment: Inhibition of HDAC3 in mouse RAW264.7 cells assessed as effect on histone H4 acetylation measured after 20 hrs by Western blot analysis; assay type: cell-based
T1 sequence (whole entry): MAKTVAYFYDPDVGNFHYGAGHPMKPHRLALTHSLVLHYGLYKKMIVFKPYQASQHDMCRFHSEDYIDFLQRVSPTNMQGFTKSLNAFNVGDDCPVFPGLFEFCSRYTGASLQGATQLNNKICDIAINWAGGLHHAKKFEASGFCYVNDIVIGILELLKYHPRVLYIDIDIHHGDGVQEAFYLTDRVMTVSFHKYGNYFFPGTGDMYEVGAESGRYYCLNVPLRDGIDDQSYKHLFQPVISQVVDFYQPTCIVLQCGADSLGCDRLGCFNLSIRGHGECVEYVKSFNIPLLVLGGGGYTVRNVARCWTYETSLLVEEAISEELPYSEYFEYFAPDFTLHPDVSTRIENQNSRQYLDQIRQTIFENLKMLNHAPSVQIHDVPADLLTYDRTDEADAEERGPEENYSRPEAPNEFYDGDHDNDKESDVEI
How it was run: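 Histones extracted from RAW 264.7 cells after 20 h inhibitor treatment, protein quantified by micro BCA (BSA standard), and H3 and H4 acetylation assessed by Western blot versus vehicle-treated cells.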

Nc1cc(F)ccc1NC(=O)/C=C/c1cnn(C/C=C/c2ccccc2)c1
Activity (RAW264.7): Non-Toxic | inhibition [1]: inactive
